Active and inactive are the calls of the source.
How the values were obtained:
[1] = Reduction in SREBP-1c mRNA expression in mouse 3T3L1 cells at 1 to 50 uM after 72 hrs by RT-PCR method; assay type: functional, cell-based; conditions: 3T3-L1
Outline: (§1)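 3T3-L1 preadipocytes grown in DMEM with 10% FBS at 37 °C under 5% CO2. Differentiation starts 2 days post-confluence (day 0) with IBMX, 100 ng/mL dexamethasone and insulin for 3 d, then insulin in 10% FBS/DMEM for 3 d, then basic medium for 3 d. Compound is added on day 0 and renewed at day 3. Vehicle control receives the same volume of DMSO.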

[2] = Reduction in C/EBPbeta mRNA expression in mouse 3T3L1 cells at 25 uM by RT-PCR method; assay type: functional, cell-based; conditions: 3T3-L1, TDE = time-dependent effect; outline: as §1
[3] = Reduction in C/EBPdelta mRNA expression in mouse 3T3L1 cells at 25 uM by RT-PCR method; assay type: functional, cell-based; conditions: 3T3-L1, TDE = time-dependent effect; outline: as §1
[4] = Reduction in C/EBPalpha mRNA expression in mouse 3T3L1 cells at 25 uM by RT-PCR method; assay type: functional, cell-based; conditions: 3T3-L1, TDE = time-dependent effect
[5] = Reduction in C/PPARgamma mRNA expression in mouse 3T3L1 cells at 25 uM by RT-PCR method; assay type: functional, cell-based; conditions: 3T3-L1, TDE = time-dependent effect; outline: as §1
[6] = Reduction in C/EBPalpha protein expression in mouse 3T3L1 cells at 1 to 50 uM by Western blot method; assay type: functional, cell-based; conditions: 3T3-L1
Outline: (§2)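 Mouse 3T3-L1 cells taken through the differentiation protocol, with compound or DMSO vehicle given from day 0 and renewed at day 3. Cells lysed on ice for 0.5 h in RIPA with PMSF, Na3VO4, NaF and protease inhibitors, then centrifuged at 12,000g. Lysates run on 12% SDS-PAGE and transferred to PVDF. Blots probed overnight at 4 °C and detected with HRP secondary. Bands quantified by optical density against GAPDH. Three independent experiments.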

[7] = Reduction in PPARgamma protein expression in mouse 3T3L1 cells at 1 to 50 uM by Western blot method; assay type: functional, cell-based; conditions: 3T3-L1; outline: as §1
[8] = Reduction in SREBP-1c protein expression in mouse 3T3L1 cells at 1 to 50 uM by Western blot method; assay type: functional, cell-based; conditions: 3T3-L1; outline: as §1
[9] = Reduction in SCD1 protein expression in mouse 3T3L1 cells at 1 to 50 uM after 9 days by Western blot method; assay type: functional, cell-based; conditions: 3T3-L1; outline: as §1
[10] = Reduction in FAS protein expression in mouse 3T3L1 cells at 1 to 50 uM after 9 days by Western blot method; assay type: functional, cell-based; conditions: 3T3-L1; outline: as §1
[11] = Reduction in ACC protein expression in mouse 3T3L1 cells at 1 to 50 uM after 9 days by Western blot method; assay type: functional, cell-based; conditions: 3T3-L1; outline: as §2
3T3-L1 [12] = experiment: Increase in AMPKalpha Thr172 phosphorylation in mouse 3T3L1 cells at 1 to 50 uM after 9 days by Western blot method; assay type: cell-based; outline: as §2
3T3-L1 [13] = experiment: Increase in AMPKbeta Ser108 phosphorylation in mouse 3T3L1 cells at 1 to 50 uM after 9 days by Western blot method; assay type: cell-based; outline: as §2
3T3-L1 [14] = experiment: Activation of AMPK in mouse 3T3L1 cells assessed as increase in ACC Ser79 phosphorylation at 1 to 50 uM after 9 days by Western blot method; assay type: cell-based; outline: as §2
[15] = Reduction in AMPKalpha protein expression in mouse 3T3L1 cells at 1 to 50 uM after 9 days by Western blot method; assay type: functional, cell-based; conditions: 3T3-L1; outline: as §2
[16] = Reduction in AMPKbeta protein expression in mouse 3T3L1 cells at 1 to 50 uM after 9 days by Western blot method; assay type: functional, cell-based; conditions: 3T3-L1; outline: as §2
3T3-L1 [17] = experiment: Increase in AMPKalpha Thr172 phosphorylation in mouse 3T3L1 cells at 25 uM by Western blot method; assay type: cell-based; conditions: TDE = time-dependent effect
3T3-L1 [18] = experiment: Reduction in AMPKalpha1 mRNA expression in mouse 3T3L1 cells at 25 uM after 24 hrs by RT-PCR method; assay type: functional, cell-based
3T3-L1 [19] = experiment: Reduction in AMPKalpha2 mRNA expression in mouse 3T3L1 cells at 25 uM after 24 hrs by RT-PCR method; assay type: functional, cell-based
3T3-L1 [20] = experiment: Inhibition of adipogenesis in mouse 3T3L1 cells assessed as reduction in triglyceride content at 25 uM by colorimetric assay; assay type: functional, cell-based
3T3-L1 [21] = experiment: Increase in AMPKalpha Thr172 phosphorylation in mouse 3T3L1 cells at 25 uM after 9 days by Western blot method; assay type: cell-based; outline: as §2
3T3-L1 [22] = experiment: Activation of AMPK in mouse 3T3L1 cells assessed as increase in ACC Ser79 phosphorylation at 25 uM after 9 days by Western blot method; assay type: cell-based; outline: as §2
[23] = Reduction in SREBP-1c protein expression in mouse 3T3L1 cells at 25 uM after 3 days by Western blot method; assay type: functional, cell-based; conditions: 3T3-L1; outline: as §1
[24] = Reduction in PPARgamma protein expression in mouse 3T3L1 cells at 25 uM after 3 days by Western blot method; assay type: functional, cell-based; conditions: 3T3-L1; outline: as §1
[25] = Reduction in C/EBPalpha protein expression in mouse 3T3L1 cells at 25 uM after 3 days by Western blot method; assay type: functional, cell-based; conditions: 3T3-L1; outline: as §1
[26] = Reduction in FAS protein expression in mouse 3T3L1 cells at 25 uM after 9 days by Western blot method; conditions: 3T3-L1
[27] = Reduction in SCD1 protein expression in mouse 3T3L1 cells at 25 uM after 9 days by Western blot method; conditions: 3T3-L1

Measured: Activity

O=Cc1c(-c2nc3ccccc3c(=O)[nH]2)[nH]c2ccccc12
active: [1] | [2] tde | [3] tde | [4] tde | [5] tde | [6] | [7] | [8] | [9] | [10] | [11] | 3T3-L1 [12] Dose-dependent effect | 3T3-L1 [13] Dose-dependent effect | 3T3-L1 [14] | [15] | [16] | 3T3-L1 [17] tde | 3T3-L1 [18] | 3T3-L1 [19] | 3T3-L1 [20] | 3T3-L1 [21] | 3T3-L1 [22] | [23] | [24] | [25] | [26] | [27]
